Experiments:
Staphylococcus aureus = experiment: Antibacterial activity against methicillin-resistant Staphylococcus aureus ATCC 43300 assessed as reduction in microbial growth after 18 hrs by resazurin dye based assay; format: functional
Method in brief: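 Overnight culture at 37 °C, diluted 40-fold in MHB and grown 1.5-2 h to mid-log. Inoculum 5 × 10^5 CFU/mL. Two-fold serial dilutions, final 0.008-32 µg/mL, in duplicate. […] Vancomycin served as the Gram-positive standard.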

Pseudomonas aeruginosa [1] = experiment: Antibacterial activity against Pseudomonas aeruginosa ATCC 27853 assessed as reduction in microbial growth after 18 hrs by resazurin dye based assay; format: functional
Method in brief: (§1)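 Bacteria grown overnight at 37 °C in LB, NB or MHB, diluted 40-fold into MHB and grown 1.5-2 h to mid-log phase. Inoculum 5 × 10^5 CFU/mL (final), 2-fold serial dilutions, final range 0.008-32 µg/mL, in duplicate. […] Colistin as positive control, Z'-factor >0.4 for plate QC.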

Escherichia coli [2] = experiment: Antibacterial activity against Escherichia coli ATCC 25922 assessed as reduction in microbial growth after 18 hrs by resazurin dye based assay; format: functional; method in brief: as §1
Klebsiella pneumoniae [3] = experiment: Antibacterial activity against Klebsiella pneumoniae ATCC 700603 assessed as reduction in microbial growth after 18 hrs by resazurin dye based assay; format: functional; method in brief: as §1
Acinetobacter baumannii [4] = experiment: Antibacterial activity against Acinetobacter baumannii ATCC 19606 assessed as reduction in microbial growth after 18 hrs by resazurin dye based assay; format: functional; conditions: ATCC 19606 = CIP 70.34 = JCM 6841; method in brief: as §1
Cryptococcus neoformans = experiment: Antifungal activity against Cryptococcus neoformans ATCC 208821 assessed as reduction in microbial growth after 36 hrs by resazurin dye based assay; format: functional
Method in brief: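 Yeast grown 3 days on YPD agar at 30 °C and diluted in YNB broth to 2.5 × 10^3 CFU/mL. Compounds at 0.008-32 µg/mL final, 2-fold dilutions, in duplicate. After 36 h at 35 °C without shaking, resazurin added at 0.006% final for a further 3 h; MIC read as absorbance at OD570-600. Fluconazole as positive control.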

Pseudomonas aeruginosa [5] = experiment: Potentiation of doxycycline-induced antibacterial activity against Pseudomonas aeruginosa ATCC 27853 assessed as complete reduction in visible microbial growth after 18 hrs in presence of 4.5 uM doxycycline by two fold serial dilution method; format: functional
Method in brief: (§2)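 Adjuvant test by broth dilution: inoculum 5 × 10^5 CFU in 200 µL MHB. Two-fold serial dilutions of each derivative were given with doxycycline fixed at 2 µg/mL. After 18 h at 37 °C, the value recorded was the lowest adjuvant concentration giving complete absence of visible growth. Three independent repeats.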

Escherichia coli [6] = experiment: Potentiation of doxycycline-induced antibacterial activity against Escherichia coli ATCC 25922 assessed as complete reduction in visible microbial growth after 18 hrs in presence of 4.5 uM doxycycline by two fold serial dilution method; format: functional; method in brief: as §2
Klebsiella pneumoniae [7] = experiment: Potentiation of doxycycline-induced antibacterial activity against Klebsiella pneumoniae ATCC 700603 assessed as complete reduction in visible microbial growth after 18 hrs in presence of 4.5 uM doxycycline by two fold serial dilution method; format: functional
Acinetobacter baumannii [8] = experiment: Potentiation of doxycycline-induced antibacterial activity against Acinetobacter baumannii AYE assessed as complete reduction in visible microbial growth after 18 hrs in presence of 4.5 uM doxycycline by two fold serial dilution method; format: functional; method in brief: as §2
Erythrocyte = experiment: Hemolytic activity in human Erythrocyte incubated for 1 hr by Neubauer haemocytometric analysis; format: ADME, cell-based
Method in brief: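 Human whole blood washed three times in 0.9% NaCl and resuspended at 0.5 × 10^8 cells/mL (haemocytometer count). Cells added to compound plates, shaken 10 min, then incubated 1 h at 37 °C. After centrifugation at 1,000g for 10 min, supernatant absorbance read at OD405. HC10/HC50 obtained by sigmoidal fit against log concentration.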

L6 = experiment: Cytotoxicity against rat L6 cells assessed as reduction in cell viability at 0.123 to 90 ug/ml measured after 72 hrs by Alamar blue based inverted microscopy analysis; conditions: l6, 72 h, dose 0.123-90 µg/ml
Method in brief: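 Rat skeletal myoblast L6 cells, 4 × 10^4 per well, in RPMI 1640 with L-glutamine and 10% FBS. Seven 3-fold dilutions were tested, 90 to 0.123 µg/mL, for 72 h. Alamar Blue added for 2 h, and fluorescence read at ex 536/em 588 nm. Podophyllotoxin served as reference drug.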

HEK293 = experiment: Cytotoxicity against human HEK293 cells assessed as reduction in cell viability measured after 20 hrs by resazurin based Neubauer haemocytometric analysis; conditions: hek293, 20 h
Method in brief: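 HEK293 cells plated at 5,000 cells/well in DMEM with 10% FBS onto pre-dispensed compound and incubated 20 h at 37 °C, 5% CO2. Resazurin then added at 100 µM final for 3 h; fluorescence read at ex 560/em 590. Signal normalized to 74 µg/mL tamoxifen (0%) and untreated growth (100%). CC50 obtained from dose-response fit.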

Candida albicans = experiment: Antifungal activity against Candida albicans ATCC 90028 assessed as reduction in microbial growth after 36 hrs by absorbance at OD530; conditions: ATCC 90028, 36 h

COc1cc(NC(C)CCCNC(=O)CCC(=O)NCCCNCCCCNCCCNC(=O)CCC(=O)NCCCC(C)Nc2cc(OC)cc3cccnc23)c2ncccc2c1.O=C(O)C(F)(F)F.O=C(O)C(F)(F)F (centres undefined)
MIC (Staphylococcus aureus): > 33.4 µM
MIC (Pseudomonas aeruginosa [1]): > 33.4 µM
MIC (Escherichia coli [2]): > 33.4 µM
MIC (Klebsiella pneumoniae [3]): > 33.4 µM
MIC (Acinetobacter baumannii [4]): > 33.4 µM
MIC (Cryptococcus neoformans): 33.4 µM
MIC (Pseudomonas aeruginosa [5]): 6.25 µM
MIC (Escherichia coli [6]): 50 µM
MIC (Klebsiella pneumoniae [7]): > 200 µM
MIC (Acinetobacter baumannii [8]): > 200 µM
Activity (Erythrocyte): Non-Toxic
Activity (L6): Non-Toxic
Activity (HEK293): Non-Toxic
MIC (Candida albicans): > 33.4 µM

Reference: ChEMBL document CHEMBL4819066, “Repurposing primaquine as a polyamine conjugate to become an antibiotic adjuvant” (Bioorg Med Chem, 2021)
